# Assay results published in the RNAGym collection of RNA variant scans (doi:10.1038/s41586-018-0170-7).
# B1: tRNA (parent)
# chain: GUUCCGUUGGCGUAAUGGUAACGCGUCUCCCUCCUAAGGAGAAGACUGCGGGUUCGAGUCCCGUACGGAACG
# Variants of: B1
# Test: yeast fitness, log relative to wild type (ln ratio); higher = fitter; tRNA-Arg(CCU), competitive growth, 37 C, 1 M NaCl
# How it was run: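 Variants were counted by 125 bp paired-end Illumina sequencing after pools of a combinatorial tRNA-Arg(CCU) library, held on a HIS3 centromeric plasmid in BY4742 lacking the chromosomal gene, grew ~6.5 generations (~26.5 h) in SC-HIS 1M NaCl at 37 °C. Each genotype's fitness is the natural log of its generations relative to the wild type's. Generations were OD-scaled log2 output/input frequencies, inverse-variance weighted over replicates.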
row,Variant,yeast fitness (ln)
1,GUUCCAUUGGCGUAAUGGUAACGCGUCUCCCUCCUAAGGAGACGACUGCGGGUUCGAGUCCCGUACGGGUCG [G6A A43C A69G A70U],-0.224
2,GGUCCUUUGGCGUAAUGGUAACGCGUCUCCCUCCUAAGGAGAAGACUGCGGGUUCGAGUCCCGUACGGGUCG [U2G G6U A69G A70U],-0.151
3,GGUCCAUUGGCGUAAUGGUAACGCGUUUCCCUCCUAAGGAGACGAUUGCGGGUUCGAGUCCCGUACGGAACG [U2G G6A C27U A43C C46U],-0.0569
4,GGUCCAUUGGCGUAAUGGUAACGCGUCUCCCUCCUAAGGAGACGACUGCGGGUUCGAGUCCCGUACGGGUCG [U2G G6A A43C A69G A70U],-0.171
5,GCUCCGUUGGCGUAAUGGUAACGCGUCUCCCUCCUAAGGAGAAGACUGCGGGUUCGAGUCCCGUACGGGGUG [U2C A69G A70G C71U],-0.0131
6,GGUCCGUUGGCGUAAUGGUAACGCGUCUCCCUCCUAAGGAGAAGACUGCGGGUUCGAGUCCCGUAAGGAGCG [U2G C66A A70G],-0.0918
7,ACUCCUUUGGCGUAAUGGUAACGCGUUUCCCUCCUAAGGAGACGAUUGCGGGUUCGAGUCCCGUAUGGGUCG [G1A U2C G6U C27U A43C C46U C66U A69G A70U],-0.472
8,AGUCCGUUGGCGUAAUGGUAACGCGUCUCCCUCCUAAGGAGACGAUUGCGGGUUCGAGUCCCGUACGGAGCG [G1A U2G A43C C46U A70G],-0.114
9,AGUCCGUUGGCGUAAUGGUAACGCGUCUCCCUCCUAAGGAGACGACUGCGGGUUCGAGUCCCGUAAGGGGUG [G1A U2G A43C C66A A69G A70G C71U],-0.329
10,GGUCCGUUGGCGUAAUGGUAACGCGUCUCCCUCCUAAGGAGAAGACUGCGGGUUCGAGUCCCGUAUGGGUUG [U2G C66U A69G A70U C71U],-0.381
11,GGUCCUUUGGCGUAAUGGUAACGCGUCUCCCUCCUAAGGAGACGAUUGCGGGUUCGAGUCCCGUAAGGAAUG [U2G G6U A43C C46U C66A C71U],-0.154
12,GUUCCAUUGGCGUAAUGGUAACGCGUUUCCCUCCUAAGGAGAAGACUGCGGGUUCGAGUCCCGUAUGGAGCG [G6A C27U C66U A70G],-0.0946
13,ACUCCAUUGGCGUAAUGGUAACGCGUUUCCCUCCUAAGGAGAAGACUGCGGGUUCGAGUCCCGUAUGGAUUG [G1A U2C G6A C27U C66U A70U C71U],-0.261
14,GUUCCUUUGGCGUAAUGGUAACGCGUCUCCCUCCUAAGGAGACGACUGCGGGUUCGAGUCCCGUAAGGAGUG [G6U A43C C66A A70G C71U],-0.177
15,AUUCCUUUGGCGUAAUGGUAACGCGUCUCCCUCCUAAGGAGAAGACUGCGGGUUCGAGUCCCGUAAGGAUUG [G1A G6U C66A A70U C71U],-0.159
16,AGUCCUUUGGCGUAAUGGUAACGCGUUUCCCUCCUAAGGAGACGAUUGCGGGUUCGAGUCCCGUAUGGGGUG [G1A U2G G6U C27U A43C C46U C66U A69G A70G C71U],-0.475
17,GUUCCUUUGGCGUAAUGGUAACGCGUCUCCCUCCUAAGGAGAAGAUUGCGGGUUCGAGUCCCGUAUGGAACG [G6U C46U C66U],-0.0169
18,AGUCCGUUGGCGUAAUGGUAACGCGUUUCCCUCCUAAGGAGAAGAUUGCGGGUUCGAGUCCCGUAUGGGUUG [G1A U2G C27U C46U C66U A69G A70U C71U],-0.429
19,ACUCCAUUGGCGUAAUGGUAACGCGUUUCCCUCCUAAGGAGACGAUUGCGGGUUCGAGUCCCGUAUGGAGCG [G1A U2C G6A C27U A43C C46U C66U A70G],-0.155

row,Variant,yeast fitness (ln)
1,GCUCCGUUGGCGUAAUGGUAACGCGUCUCCCUCCUAAGGAGACGACUGCGGGUUCGAGUCCCGUAUGGGGCG [U2C A43C C66U A69G A70G],-0.169
2,GGUCCAUUGGCGUAAUGGUAACGCGUCUCCCUCCUAAGGAGAAGACUGCGGGUUCGAGUCCCGUAAGGGGUG [U2G G6A C66A A69G A70G C71U],-0.213
3,GUUCCGUUGGCGUAAUGGUAACGCGUUUCCCUCCUAAGGAGAAGACUGCGGGUUCGAGUCCCGUACGGGUUG [C27U A69G A70U C71U],-0.294
4,AUUCCAUUGGCGUAAUGGUAACGCGUCUCCCUCCUAAGGAGACGAUUGCGGGUUCGAGUCCCGUAAGGAUUG [G1A G6A A43C C46U C66A A70U C71U],-0.171
5,GGUCCUUUGGCGUAAUGGUAACGCGUCUCCCUCCUAAGGAGAAGAUUGCGGGUUCGAGUCCCGUACGGGUCG [U2G G6U C46U A69G A70U],-0.402
6,GGUCCAUUGGCGUAAUGGUAACGCGUUUCCCUCCUAAGGAGACGACUGCGGGUUCGAGUCCCGUACGGGUCG [U2G G6A C27U A43C A69G A70U],-0.279
7,GCUCCAUUGGCGUAAUGGUAACGCGUCUCCCUCCUAAGGAGAAGAUUGCGGGUUCGAGUCCCGUAUGGAUCG [U2C G6A C46U C66U A70U],-0.0206
8,AUUCCAUUGGCGUAAUGGUAACGCGUUUCCCUCCUAAGGAGAAGACUGCGGGUUCGAGUCCCGUAUGGGGCG [G1A G6A C27U C66U A69G A70G],-0.386
9,AUUCCAUUGGCGUAAUGGUAACGCGUCUCCCUCCUAAGGAGACGACUGCGGGUUCGAGUCCCGUACGGAGUG [G1A G6A A43C A70G C71U],-0.27
10,ACUCCAUUGGCGUAAUGGUAACGCGUUUCCCUCCUAAGGAGACGAUUGCGGGUUCGAGUCCCGUACGGGGUG [G1A U2C G6A C27U A43C C46U A69G A70G C71U],-0.0929
11,GCUCCGUUGGCGUAAUGGUAACGCGUUUCCCUCCUAAGGAGACGAUUGCGGGUUCGAGUCCCGUACGGAACG [U2C C27U A43C C46U],-0.0298
12,GGUCCUUUGGCGUAAUGGUAACGCGUCUCCCUCCUAAGGAGAAGAUUGCGGGUUCGAGUCCCGUACGGAUCG [U2G G6U C46U A70U],-0.0198
13,GUUCCGUUGGCGUAAUGGUAACGCGUUUCCCUCCUAAGGAGACGACUGCGGGUUCGAGUCCCGUACGGGUCG [C27U A43C A69G A70U],-0.204
14,GCUCCAUUGGCGUAAUGGUAACGCGUCUCCCUCCUAAGGAGACGACUGCGGGUUCGAGUCCCGUAUGGGGUG [U2C G6A A43C C66U A69G A70G C71U],-0.072
15,AUUCCGUUGGCGUAAUGGUAACGCGUCUCCCUCCUAAGGAGACGAUUGCGGGUUCGAGUCCCGUAUGGAUCG [G1A A43C C46U C66U A70U],-0.124
16,AUUCCAUUGGCGUAAUGGUAACGCGUCUCCCUCCUAAGGAGACGAUUGCGGGUUCGAGUCCCGUACGGAUUG [G1A G6A A43C C46U A70U C71U],-0.191
17,GCUCCUUUGGCGUAAUGGUAACGCGUCUCCCUCCUAAGGAGAAGAUUGCGGGUUCGAGUCCCGUACGGAAUG [U2C G6U C46U C71U],-0.0792
18,ACUCCAUUGGCGUAAUGGUAACGCGUUUCCCUCCUAAGGAGAAGACUGCGGGUUCGAGUCCCGUAUGGAUCG [G1A U2C G6A C27U C66U A70U],-0.141
